Structures are written as SMILES.

Drawing on ChEMBL document CHEMBL4513216, “Probing the Open Global Health Chemical Diversity Library for Multistage-Active Starting Points for Next-Generation Antimalarials” (ACS Infect Dis, 2020), this text covers cytotoxicity for 96 molecules.

This data set can be described thus: Toxicity liver stage against HepG2, at 10uM. The data set is classed as cell-based. To be noted: human, HepG2-A16-CD81EGFP cells; read-out: INHIBITION
Set-up: test concentration 10 uM, cell line HepG2-A16-CD81EGFP. The essentials:
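Uninfected HepG2-A16-CD81EGFP cells, 3 × 10^3 per well, 1536-well, plated on prespotted compound at 10 μM final, parasite-free screening media added to match infected plates; puromycin 10 μM positive, DMSO 0.5% negative; run in parallel with 48 h PbLuc assay at 37 °C, 5% CO2; viability by CellTiter-Glo luminescence, normalized to controls.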
Consider `COc1cccc(OCC2CCCN(C(=O)c3ccc(N)nc3)C2)c1` (stereo unspecified), for which the cytotoxicity at 10 µM stood at 3.37%.
For `CN(CCc1cn[nH]c1)C(=O)C1CC(=O)N(Cc2cccnc2)C1` (stereo unspecified) the value was -0.812%.
With `Cc1oc(C)c(C(=O)N2CCCN(Cc3cscn3)CC2)c1C`, the cytotoxicity at 10 µM amounted to 6.88%.
`CCN(Cc1nc2c(cnn2C)c(=O)[nH]1)Cc1ccco1`: the cytotoxicity at 10 µM was -2.8%.
For `CC(C)NC(=O)COc1ccc(-c2nc(C(C)C)no2)cc1` the value was 5.67%; for `Cc1cc(CN2C[C@@H](N3CCN(C)CC3)[C@H]3OCCC[C@H]32)oc1C`, -132%.
In the case of `Cc1cc(C)n(CC2CN(CC(=O)NC3CCOCC3)CCO2)n1` (stereo unspecified) it was -11.1%; in that of `CCc1cccc2cc(CNCCCN3CCOCC3)c(=O)[nH]c12`, -0.918%.
For `CC(C)C(=O)N1CCC(NC2CCSCC2)C1` (stereo unspecified) the value was -3.54%; for `O=C(NCCCn1nc2ccccn2c1=O)NCCC1CCC1`, 5.47%; for `Cc1cccc(S(=O)(=O)N2C[C@@H]3C[C@@H](c4nc(C)no4)O[C@@H]3C2)c1`, -1.05%.
For `Cc1nnc2n1CCN(C(=O)CN1C(=O)CCOc3ccccc31)C2`, the cytotoxicity at 10 µM amounted to 4.48%.
In the case of `O=C(c1ccc(=O)[nH]c1)N1CCCC2(C=Cc3ccccc3O2)CC1` (stereo unspecified) it was 12.5%; in that of `CCC(=O)NCC(=O)Nc1c(C)cnn1Cc1cc(F)ccc1F`, -2.59%; in that of `Cc1ccc(N2CCCN(CC3CC3)C(C(C)C)C2)nn1` (stereo unspecified), 13.3%.
Regarding `CCO[C@H]1CO[C@@]2(CCCN(S(=O)(=O)c3cccnc3)C2)C1`, the cytotoxicity at 10 µM is -86.2%.
On to `CN1CCCC(c2nc3c([nH]2)CC(C)(C)CNC3=O)C1` (stereo unspecified), for which the cytotoxicity at 10 µM was 9.01%.
As for `CC(Sc1nc(N)cc(N)n1)c1nc(C(C)(C)C)no1` (stereo unspecified), the cytotoxicity at 10 µM was -5.27%.
In the case of `CN(C)C(=O)COCc1cncc2c1CCN(C1CCOCC1)C2` it was 9.66%.
For `O=C(c1cc(Cl)c2c(c1)OCO2)N1CCCC(n2ccnc2)C1` (stereo unspecified), the cytotoxicity at 10 µM was -6.93%.
In the case of `Cc1ccc(CNC(=O)CN2CCOC(Cn3cccn3)C2)s1` (stereo unspecified) it was -24.1%.
With `CCCN(C(=O)c1cccnc1)c1nc2c(s1)CCc1c-2cnn1C`, the cytotoxicity at 10 µM is 5.05%.
With `CC(=O)Nc1cc(F)c(S(=O)(=O)N(C)CC2CCC2)c(F)c1`, the cytotoxicity at 10 µM was -54.4%.
In the case of `Cc1nnc(N2CCC(CN(C)C(C)C)CC2)c(C#N)c1C` it was 3.63%; in that of `FC(F)(F)c1ccc2nc([C@H]3CCN(C4CCCCC4)C3)[nH]c2c1`, -0.668%.
In the case of `COCCN1CCCC1c1cccc2c1OCCO2` (stereo unspecified) it was -9.54%; in that of `O=C(c1ccc[nH]1)N1C[C@H]2CN(Cc3cccc(F)c3)C(=O)[C@H]2C1`, 3.99%.
In the case of `O=C(c1cnc(Nc2ccccc2)nc1)N1CCS(=O)(=O)CC1` it was -1.01%; in that of `CCc1nc(N2CCC3(CCC(=O)N(Cc4ccncc4)C3)CC2)no1`, 7.1%; in that of `COCC1CN(S(=O)(=O)C2CC2)Cc2ncn(CC3CC3)c21` (stereo unspecified), 9.03%.
For `Cc1cc(-c2cnc(N3CCNC(=O)C3)nc2-c2sccc2C)on1`, the cytotoxicity at 10 µM is -12%.
For `CC(C)n1cnnc1CN(C)C(=O)C1CCCN(CC(N)=O)C1` (stereo unspecified) the value was 1.05%; for `NC(=O)c1cnc2n1CCN(C(=O)c1ccc(Cn3cccc3)cc1)C2`, -1.5%.
Consider `CCOC1CCN(C(=O)CN(C)c2cnccn2)CC1`, for which the cytotoxicity at 10 µM was -6.07%.
In the case of `Cc1ccc(=O)n(CC2(O)CCN(Cc3cnc(N(C)C)nc3)CC2)n1` it was -26%; in that of `O=S(=O)(NCC1(O)CCCC1)c1ccccc1Br`, -3.87%; in that of `O=C(O)c1cc(S(=O)(=O)Nc2ccc(Cl)cc2)cc2c1OCCO2`, 2.33%.
Consider `COCCCNC(=O)Nc1c(C)cccc1C(C)C`, for which the cytotoxicity at 10 µM came to 2.66%.
Turning to `Cc1ccc(O)c(C(=O)N2CCCC2CC(=O)c2cnn(C)c2)c1` (stereo unspecified), the cytotoxicity at 10 µM is -3.81%.
For `Cc1cc(F)ccc1NC(=O)NCC(C)N1CCOCC1` (stereo unspecified) the value was -4.1%; for `CCn1nnnc1-c1cccc(NC(=O)COC2CCCC2)c1`, -0.47%; for `COCC(NC(=O)c1cnn(C)c1)c1cccc(C(F)(F)F)c1` (stereo unspecified), 1.73%.
For `Cc1csc(CN2CCC[C@]3(C[C@@H](OCC4CC4)CO3)C2)n1` the value was -134%; for `Cc1cc(NC(=O)NCC2COc3ccccc3C2)no1` (stereo unspecified), -9.47%.
For `NC(=O)CS(=O)(=O)Cc1csc(-c2ccc(F)cc2)n1` the value was -4.95%; for `CCc1cc(NC(=O)C2CCCN(C(=O)c3ccncc3)C2)[nH]n1` (stereo unspecified), -8.18%; for `CC(C)(C(=O)NCC1CCN(Cc2ncc[nH]2)C1)c1ccccc1` (stereo unspecified), 2.15%.
In the case of `CNC(=O)c1cccc(NC(=O)c2ccnc(N(C)C)c2)c1C`, the cytotoxicity at 10 µM worked out at 4.9%.
`CC(C)(C)c1c[nH]c([C@@H]2COCCN2C2CCCCC2)n1`: the cytotoxicity at 10 µM is -1.6%.
Turning to `CC(=O)NCC1CCN(C(=O)c2csc(-c3ccc(C)cc3C)n2)CC1`, the cytotoxicity at 10 µM was -10.8%.
As to `Cc1nc2c(c(NCc3cc4ccccc4s3)n1)CCNCC2`, the cytotoxicity at 10 µM was -48.3%.
Turning to `O=C(c1cc(Cl)c[nH]1)N1CCN(CCc2ccccn2)CC1`, the cytotoxicity at 10 µM came out at 19.2%.
In the case of `O=C(C1CCOCC1)N1CCC(O)(Cn2ccc3ccncc32)CC1` it was -19.8%; in that of `Cc1ccc(NC(=O)N2CCN(Cc3ccccn3)CC2)cc1Cl`, -7.21%; in that of `Cc1cccc(CC(=O)NCCCOC(C)C)c1`, -2.25%.
In the case of `CC(C)c1nc(CN(C)Cc2ccc(O)c(C(=O)O)c2)cs1`, the cytotoxicity at 10 µM is -4.24%.
For `CCC(NC(=O)c1cc(OC)c2c(c1)OCCO2)c1cccs1` (stereo unspecified) the value was -6.66%; for `CSc1nccc(N2C[C@H]3CC[C@@H](C2)N(CC2CCC2)C3=O)n1`, 1.88%; for `CCN1C[C@H]2C3(CCN(S(=O)(=O)CC)CC3)CC[C@@]2(C(=O)N(C)C)C1`, 2.84%.
For `Cc1cc(-c2ccccc2C(=O)O)nc(C2CCCN2S(C)(=O)=O)n1` (stereo unspecified) the value was -3.67%.
For `Cc1ccc(C#N)cc1NC(=O)NC1CCCN(c2ncccn2)C1` (stereo unspecified) the value was -10.2%; for `COc1cc(CNCCn2cccn2)c2c(c1)CC(C)O2` (stereo unspecified), 13.7%; for `Cc1nnc(C(C)NCC2(c3c(F)cccc3F)CCCC2)o1` (stereo unspecified), 0.511%.
For `COc1ccc(Cl)cc1CC(=O)N1CCN(CC(C)O)CC1` (stereo unspecified), the cytotoxicity at 10 µM was -17.1%.
Regarding `CC(C)c1nc(CN2CCOC(Cn3cncn3)C2)no1` (stereo unspecified), the cytotoxicity at 10 µM was determined as 1.01%.
Take `O=C(O)c1ncccc1N1CCCCC1`: the cytotoxicity at 10 µM stood at 4.19%.
Regarding `Cc1nc(CN2CCN(CCCc3ccccc3)CC2)no1`, the cytotoxicity at 10 µM was 11.7%.
In the case of `CC(=O)NCC1CCC2(CCN(c3ncnc4oc(C)nc34)CC2)O1` (stereo unspecified) it was 1.32%.
In the case of `Fc1ccc(OCC2CCCO2)c(NCc2cn3cccnc3n2)c1` (stereo unspecified) it was -6.31%.
With `COCC1CC2(CCN(CC3CC3)CC2)CN1Cc1csc(C)n1` (stereo unspecified), the cytotoxicity at 10 µM is 4.26%.
Take `CCC(O)CNC(=O)C1(N(C)Cc2ccccc2)Cc2ccccc2C1` (stereo unspecified): the cytotoxicity at 10 µM was 7.62%.
As for `CN1CCCc2cc(CNC(=O)c3ccc(NC4CC4)nc3)ccc21`, the cytotoxicity at 10 µM is -3.03%.
For the molecule `Cc1nc(C(C)(C)C)sc1C(=O)NCCn1ccnc1`, the cytotoxicity at 10 µM is -0.586%.
For `CC(C#N)(NC(=O)COc1ccccc1Br)C1CC1` (stereo unspecified) the value was 7.45%; for `Cc1nn(CC(=O)N2CCCN(c3cccnn3)CC2)c(C)c1Cl`, -1.2%.
For `Cc1cc(F)cc(CN2CCCn3nc(CNS(C)(=O)=O)cc3C2)c1` the value was -3.85%; for `Cc1cc(C(=O)N2CCCC(n3cccn3)C2)c(C)n1C1CC1` (stereo unspecified), -16.7%.
In the case of `CCc1c(C(=O)NCC2CCS(=O)(=O)C2)cnn1-c1ccc(C)cc1` (stereo unspecified) it was -6.69%; in that of `O=C(NCC1CC1)c1c2c(N3CCCC3)ncnc2n2ccccc12`, -61.1%.
As to `Cc1cncc(CN2C[C@@H](O)[C@H](Oc3ccccc3)C2)c1`, the cytotoxicity at 10 µM is 0.442%.
In the case of `Cc1nnc(C2CCN(C(=O)c3ccsc3)CC2)s1` it was 10.5%; in that of `CCS(=O)(=O)N1CCOC2(CCCN(c3ccc(C)nn3)C2)C1` (stereo unspecified), 0.253%; in that of `O=S(=O)(C1CC1)N1CCc2ncnc(-c3ccncc3)c2CC1`, -3.27%.
Consider `CCO[C@H]1CN(CC2CC2)[C@@H]2CCCO[C@H]12`, for which the cytotoxicity at 10 µM is -105%.
For `COc1ccccc1OCCNc1snc(Cl)c1C#N` the value was 20.5%.
For `Cc1cc(NS(=O)(=O)CC2CCCCO2)ccc1F` (stereo unspecified) the value was -11.7%; for `CC(C)NC(=O)[C@H]1C[C@@H]2[C@@H](C1)OCCN2Cc1nccs1`, 6.1%.
In the case of `CNC(=O)[C@H]1C[C@@H]2CN(S(=O)(=O)Cc3ccccc3)C[C@@H]2N1C` it was -5.06%; in that of `O=C1CC2(CCN(c3nncs3)C2)CN1c1ccccc1` (stereo unspecified), -8.25%; in that of `CC1=Nc2c(c(=O)[nH]n2C(C)C)C(c2ccc3nccnc3c2)S1` (stereo unspecified), 7.29%.
In the case of `CCN(Cc1ccccn1)Cc1cc(Cl)ccc1OC`, the cytotoxicity at 10 µM came out at 1.45%.
For `CCOCCN1CCN(CCc2ccc3c(c2)CCO3)CC1` the value was 4.1%.
For `O=C(c1ccc(F)cc1)N1C[C@H]2CCC[C@@]2(COCc2ccncc2)C1` the value was 8.04%.
For `O=C(C(CNCc1ccco1)c1ccccc1)N1CCOCC1` (stereo unspecified) the value was -2.1%; for `Cc1nn(CCO)c(C)c1CNC1CCCCc2ccccc21` (stereo unspecified), -2.42%; for `NC(=O)C1CCN(C(=O)c2cccn2Cc2cccs2)C1` (stereo unspecified), -8.5%.
